The source made the active and inactive calls. The calls are words filed in the database; no cut-off is given here.

Our source for the IC50 and inhibition values is ChEMBL document CHEMBL3232747, “Potential anti-angiogenesis effects of p-terphenyl compounds from Polyozellus multiplex” (J Nat Prod, 2014).

Test [1] relates to HUVEC. The test is described as follows: Growth inhibition of HUVEC by WST-8 assay. It is filed as functional, cell-based. As to conditions: Homo sapiens. The procedure, abridged:
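HUVECs (passages 2–8), 3 × 10^3 cells/well on collagen, adhered 12 h in EGM-2, then 12 h in EGM-2 lacking VEGF and bFGF. VEGF (1 nM) plus compound added for 72 h at 37 °C, 5% CO2. WST-8 added 2 h, absorbance at 450 nm; Ki8751 as positive control.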

Test [2] deals with Vascular endothelial growth factor receptor 2 (Homo sapiens, UniProt P35968). The test is described as follows: Inhibition of recombinant human VEGFR2. The procedure, abridged:
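Recombinant VEGFR2 tyrosine kinase activity measured by ELISA using a universal tyrosine kinase assay kit; Ki8751 as positive control.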

Test [3] relates to HUVEC. The test is described as follows: Antiangiogenic activity in HUVEC assessed as inhibition of tubule network formation after 16 hrs by fluorescence microscopic technique. As to conditions: Homo sapiens. It is filed as functional, cell-based. An outline of the steps: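 HUVECs (passages 2–8) plated at 1.6 × 10^4 cells on polymerized Matrigel with test compound at 2.5, 5, 7.5 or 10 μM; suramin 10 μM as positive control. Incubated 16 h, 37 °C, 5% CO2. Calcein-AM stained, imaged by fluorescence microscopy at 4×, total tubule length quantified.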

Test [4] concerns HUVEC. The test is described as follows: Antiinvasive activity in HUVEC by matrigel assay at 2.5 uM after 22 hrs by fluorescence microscopic technique. As to conditions: Homo sapiens. It is filed as functional, cell-based. The procedure, abridged: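 HUVECs starved 5 h in serum-free EBM-2 with 0.2% BSA, then 1 × 10^5 cells with compound (2.5 or 5 μM) loaded into inserts coated with 0.2 mg/mL Matrigel. Lower chamber: EBM-2, 0.2% BSA, 20 ng/mL VEGF, 1% FBS plus compound. After 22 h at 37 °C, invaded cells calcein-AM labeled, read at 494/517 nm; mean ± SD, n = 3.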

Chain of Vascular endothelial growth factor receptor 2 (P35968 whole entry): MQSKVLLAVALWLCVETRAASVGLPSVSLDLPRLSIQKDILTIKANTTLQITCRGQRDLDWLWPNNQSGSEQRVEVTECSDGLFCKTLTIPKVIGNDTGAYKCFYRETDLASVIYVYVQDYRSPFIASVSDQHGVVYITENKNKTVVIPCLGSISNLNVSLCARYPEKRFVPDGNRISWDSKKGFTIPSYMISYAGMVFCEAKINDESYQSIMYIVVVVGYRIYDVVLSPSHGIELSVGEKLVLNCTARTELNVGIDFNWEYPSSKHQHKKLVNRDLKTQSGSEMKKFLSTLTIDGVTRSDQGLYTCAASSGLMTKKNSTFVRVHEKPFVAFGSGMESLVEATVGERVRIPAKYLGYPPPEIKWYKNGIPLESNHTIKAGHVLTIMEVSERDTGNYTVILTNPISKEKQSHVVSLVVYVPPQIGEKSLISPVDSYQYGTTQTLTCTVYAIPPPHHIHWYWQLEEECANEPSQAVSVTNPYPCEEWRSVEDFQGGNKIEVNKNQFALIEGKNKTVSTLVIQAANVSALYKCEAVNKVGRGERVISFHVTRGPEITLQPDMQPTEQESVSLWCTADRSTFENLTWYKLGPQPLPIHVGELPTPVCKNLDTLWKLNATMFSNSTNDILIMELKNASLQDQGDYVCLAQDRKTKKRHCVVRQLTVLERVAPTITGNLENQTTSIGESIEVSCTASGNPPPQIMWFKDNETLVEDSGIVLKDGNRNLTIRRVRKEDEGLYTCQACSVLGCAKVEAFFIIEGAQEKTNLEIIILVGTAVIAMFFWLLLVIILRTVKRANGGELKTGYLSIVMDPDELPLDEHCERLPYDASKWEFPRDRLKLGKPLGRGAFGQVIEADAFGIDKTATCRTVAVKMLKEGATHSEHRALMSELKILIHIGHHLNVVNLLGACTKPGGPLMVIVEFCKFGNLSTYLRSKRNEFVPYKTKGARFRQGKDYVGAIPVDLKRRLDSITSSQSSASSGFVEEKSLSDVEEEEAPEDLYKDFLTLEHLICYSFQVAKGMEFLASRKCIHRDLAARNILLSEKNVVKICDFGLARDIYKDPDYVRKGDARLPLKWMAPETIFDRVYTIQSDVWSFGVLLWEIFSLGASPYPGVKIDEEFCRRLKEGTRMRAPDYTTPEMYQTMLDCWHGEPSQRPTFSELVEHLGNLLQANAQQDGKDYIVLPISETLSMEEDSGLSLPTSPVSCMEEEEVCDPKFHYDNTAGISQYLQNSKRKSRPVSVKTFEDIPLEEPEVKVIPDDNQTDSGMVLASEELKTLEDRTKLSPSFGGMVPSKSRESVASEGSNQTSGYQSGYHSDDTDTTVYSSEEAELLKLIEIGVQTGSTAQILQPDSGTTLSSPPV

Usually IC50 stands for the concentration that gives 50% inhibition. As for `CC(=O)CC1(O)C(=O)c2c(oc3cc(O)c(O)cc23)-c2oc3cc(O)c(O)cc3c21` (racemic), the IC50 in the test with HUVEC [1] was 21.4 µM; in test [2], 52 µM. Further, the inhibition result in the test with HUVEC [3] is “inactive”.

With `O=C1c2oc3cc(O)c(O)cc3c2C(=O)c2oc3cc(O)c(O)cc3c21`, the inhibition result in the test on HUVEC [4] was “Active”. Moreover, the concentration for half-maximal inhibition (IC50) in the test with HUVEC [1] worked out at 3.4 µM; in test [2], 70 µM. For the same molecule, the inhibition entry with HUVEC [3] is “Dose-dependent effect”.

Turning to `O=C1C(=O)c2c(oc3cc(O)c(O)cc23)-c2oc3cc(O)c(O)cc3c21`, in the test on HUVEC [4], the inhibition entry is “Active”. Moreover, the IC50 with HUVEC [1] came to 7.6 µM; in test [2], 32 µM. Also, in the test on HUVEC [3], the inhibition result is “Dose-dependent effect”.

As to `COc1cc2nccc(Oc3ccc(NC(=O)Nc4ccc(F)cc4F)c(F)c3)c2cc1OC`, the IC50 with HUVEC [1] amounted to 1.4 µM; in test [2], 2.4 µM.

Regarding `CC(=O)Oc1c2oc3cc(O)c(O)cc3c2c(OC(C)=O)c2oc3cc(O)c(O)cc3c12` [POLYOZELLIN], the IC50 turned out to be 10.2 µM in the test with HUVEC [1] and 66 µM in test [2]. In addition, the inhibition entry in the test on HUVEC [3] is “inactive”.
